According to ChEMBL document CHEMBL1135962, “The first synthesis and antifungal activities of 9-methoxystrobilurin-type beta-substituted beta-methoxyacrylate” (2002):
The source made the active and inactive calls. The rule behind the calls is not given here.

Key:
[1] = test system: Aspergillus fumigatus; experiment: Compound was evaluated for antifungal activity against Aspergillus fumigatum R-1301 as diameter of inhibition zone at a concentration 0.1 ug/disk; NE means not effective; type: functional, organism-based
How it was run: (§1)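 Disk-diffusion assay against the fungal strain named in the line. Inhibition-zone diameter was measured after 48 h incubation and is the mean of two samples. Scoring codes used: not effective, slightly effective, incomplete inhibition.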

[2] = test system: Aspergillus fumigatus; experiment: Compound was evaluated for antifungal activity against Aspergillus fumigatum R-1301 as diameter of inhibition zone at a concentration 1 ug/disk; type: functional; how it was run: as §1
[3] = test system: Aspergillus fumigatus; experiment: Compound was evaluated for antifungal activity against Aspergillus fumigatum R-1301 as diameter of inhibition zone at a concentration 10 ug/disk; type: functional; how it was run: as §1
[4] = test system: Candida albicans; experiment: Compound was evaluated for antifungal activity against Candida albicans IFO 1594 as diameter of inhibition zone at a concentration 0.1 ug/disk; NE means not effective; type: functional, organism-based; how it was run: as §1
[5] = test system: Candida albicans; experiment: Compound was evaluated for antifungal activity against Candida albicans IFO 1594 as diameter of inhibition zone at a concentration 1 ug/disk and showed incomplete inhibition; type: functional; how it was run: as §1
[6] = test system: Candida albicans; experiment: Compound was evaluated for antifungal activity against Candida albicans IFO 1594 as diameter of inhibition zone at a concentration 10 ug/disk and showed incomplete inhibition; type: functional; how it was run: as §1
[7] = test system: Fusarium solani; experiment: Compound was evaluated for antifungal activity against Fusarium solani R-2800 as diameter of inhibition zone at a concentration 0.1 ug/disk; NE means not effective; type: functional, organism-based; how it was run: as §1
[8] = test system: Fusarium solani; experiment: Compound was evaluated for antifungal activity against Fusarium solani R-2800 as diameter of inhibition zone at a concentration 1 ug/disk and showed incomplete inhibition; type: functional; how it was run: as §1
[9] = test system: Fusarium solani; experiment: Compound was evaluated for antifungal activity against Fusarium solani R-2800 as diameter of inhibition zone at a concentration 10 ug/disk and showed incomplete inhibition; type: functional; how it was run: as §1
[10] = test system: Penicillium citrinum; experiment: Compound was evaluated for antifungal activity against penicillium ctrinum R-3703 as diameter of inhibition zone at a concentration 10 ug/disk; type: functional; how it was run: as §1
[11] = test system: Penicillium citrinum; experiment: Compound was evaluated for antifungal activity against penicillium ctrinum R-3703 as diameter of inhibition zone at a concentration 0.1 ug/disk; NE means not effective; type: functional, organism-based; how it was run: as §1
[12] = test system: Penicillium citrinum; experiment: Compound was evaluated for antifungal activity against penicillium ctrinum R-3703 as diameter of inhibition zone at a concentration 1 ug/disk; type: functional; how it was run: as §1
[13] = test system: Saccharomyces cerevisiae; experiment: Compound was evaluated for antifungal activity against Saccharomyces cerevisiae IAM 4861 as diameter of inhibition zone at a concentration 10 ug/disk and showed incomplete inhibition; type: functional; how it was run: as §1
[14] = test system: Saccharomyces cerevisiae; experiment: Compound was evaluated for antifungal activity against Saccharomyces cerevisiae IAM 4861 as diameter of inhibition zone at a concentration 0.1 ug/disk; NE means not effective; type: functional, organism-based; how it was run: as §1
[15] = test system: Saccharomyces cerevisiae; experiment: Compound was evaluated for antifungal activity against Saccharomyces cerevisiae IAM 4861 as diameter of inhibition zone at a concentration 1 ug/disk and showed incomplete inhibition; type: functional; how it was run: as §1
[16] = test system: Aspergillus fumigatus; experiment: Compound was evaluated for antifungal activity against Aspergillus fumigatum R-1301 as diameter of inhibition zone at a concentration 0.1 ug/disk; type: functional; how it was run: as §1
[17] = test system: Candida albicans; experiment: Compound was evaluated for antifungal activity against Candida albicans IFO 1594 as diameter of inhibition zone at a concentration 0.1 ug/disk; SE means slightly effective; type: functional, organism-based; how it was run: as §1
[18] = test system: Fusarium solani; experiment: Compound was evaluated for antifungal activity against Fusarium solani R-2800 as diameter of inhibition zone at a concentration 1 ug/disk; NE means not effective; type: functional, organism-based; how it was run: as §1
[19] = test system: Fusarium solani; experiment: Compound was evaluated for antifungal activity against Fusarium solani R-2800 as diameter of inhibition zone at a concentration 10 ug/disk; NE means not effective; type: functional, organism-based; how it was run: as §1
[20] = test system: Penicillium citrinum; experiment: Compound was evaluated for antifungal activity against penicillium ctrinum R-3703 as diameter of inhibition zone at a concentration 0.1 ug/disk and showed incomplete inhibition; type: functional; how it was run: as §1
[21] = test system: Penicillium citrinum; experiment: Compound was evaluated for antifungal activity against penicillium ctrinum R-3703 as diameter of inhibition zone at a concentration 1 ug/disk and showed incomplete inhibition; type: functional; how it was run: as §1
[22] = test system: Saccharomyces cerevisiae; experiment: Compound was evaluated for antifungal activity against Saccharomyces cerevisiae IAM 4861 as diameter of inhibition zone at a concentration 0.1 ug/disk and showed incomplete inhibition; type: functional; how it was run: as §1
[23] = test system: Aspergillus fumigatus; experiment: Compound was evaluated for antifungal activity against Aspergillus fumigatum R-1301 as diameter of inhibition zone at a concentration 1 ug/disk; NE means not effective; type: functional, organism-based; how it was run: as §1
[24] = test system: Candida albicans; experiment: Compound was evaluated for antifungal activity against Candida albicans IFO 1594 as diameter of inhibition zone at a concentration 1 ug/disk; NE means not effective; type: functional, organism-based; how it was run: as §1
[25] = test system: Penicillium citrinum; experiment: Compound was evaluated for antifungal activity against penicillium ctrinum R-3703 as diameter of inhibition zone at a concentration 1 ug/disk; SE means slightly effective; type: functional, organism-based; how it was run: as §1
[26] = test system: Candida albicans; experiment: Compound was evaluated for antifungal activity against Candida albicans IFO 1594 as diameter of inhibition zone at a concentration 10 ug/disk; type: functional, organism-based
How it was run: (§2)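 Disk-diffusion assay against the listed yeast strains (C. albicans IFO 1594; S. cerevisiae IAM 4861). Inhibition-zone diameter read after 48 hr incubation, reported as the mean of two samples. Activity scored as not effective, slightly effective, or incomplete inhibition where applicable.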

[27] = test system: Saccharomyces cerevisiae; experiment: Compound was evaluated for antifungal activity against Saccharomyces cerevisiae IAM 4861 as diameter of inhibition zone at a concentration 10 ug/disk; type: functional, organism-based; how it was run: as §2
[28] = test system: Saccharomyces cerevisiae; experiment: Compound was evaluated for antifungal activity against Saccharomyces cerevisiae IAM 4861 as diameter of inhibition zone at a concentration 1 ug/disk; SE means slightly effective; type: functional, organism-based; how it was run: as §1
[29] = test system: Penicillium citrinum; experiment: Compound was evaluated for antifungal activity against penicillium ctrinum R-3703 as diameter of inhibition zone at a concentration 1 ug/disk; NE means not effective; type: functional, organism-based; how it was run: as §1
[30] = test system: Aspergillus fumigatus; experiment: Compound was evaluated for antifungal activity against Aspergillus fumigatum R-1301 as diameter of inhibition zone at a concentration 10 ug/disk; NE means not effective; type: functional, organism-based; how it was run: as §1
[31] = test system: Candida albicans; experiment: Compound was evaluated for antifungal activity against Candida albicans IFO 1594 as diameter of inhibition zone at a concentration 10 ug/disk; NE means not effective; type: functional, organism-based; how it was run: as §1
[32] = test system: Penicillium citrinum; experiment: Compound was evaluated for antifungal activity against penicillium ctrinum R-3703 as diameter of inhibition zone at a concentration 10 ug/disk; NE means not effective; type: functional, organism-based; how it was run: as §1
[33] = test system: Saccharomyces cerevisiae; experiment: Compound was evaluated for antifungal activity against Saccharomyces cerevisiae IAM 4861 as diameter of inhibition zone at a concentration 10 ug/disk; SE means slightly effective; type: functional, organism-based; how it was run: as §1
[34] = test system: Saccharomyces cerevisiae; experiment: Compound was evaluated for antifungal activity against Saccharomyces cerevisiae IAM 4861 as diameter of inhibition zone at a concentration 1 ug/disk; NE means not effective; type: functional, organism-based; how it was run: as §1
[35] = test system: Penicillium citrinum; experiment: Compound was evaluated for antifungal activity against penicillium ctrinum R-3703 as diameter of inhibition zone at a concentration 0.1 ug/disk; SE means slightly effective; type: functional, organism-based; how it was run: as §1
[36] = test system: Candida albicans; experiment: Compound was evaluated for antifungal activity against Candida albicans IFO 1594 as diameter of inhibition zone at a concentration 10 ug/disk; SE means slightly effective; type: functional, organism-based; how it was run: as §1
[37] = test system: Saccharomyces cerevisiae; experiment: Compound was evaluated for antifungal activity against Saccharomyces cerevisiae IAM 4861 as diameter of inhibition zone at a concentration 10 ug/disk; NE means not effective; type: functional, organism-based; how it was run: as §1

Compound	Inhibition zone [1]	Inhibition zone [2]	Inhibition zone [3]	Inhibition zone [4]	Inhibition zone [5]	Inhibition zone [6]	Inhibition zone [7]	Inhibition zone [10]	Inhibition zone [11]	Inhibition zone [13]	Inhibition zone [14]	Inhibition zone [15]	Inhibition zone [18]	Inhibition zone [19]	Inhibition zone [23]	Inhibition zone [24]	further results
COC(=O)\C=C(OC)/C(C)=C(\C=C\c1ccccc1)OC	inactive	17 mm	36 mm	inactive	27 mm	32 mm	inactive	42 mm	inactive	46 mm	inactive	30 mm					Inhibition zone [8]: 22 mm; Inhibition zone [9]: 30 mm; Inhibition zone [12]: 17 mm
CO\C=C(C(=O)OC)/C(C)=C(\C=C\c1ccccc1)OC [9-METHOXYSTROBILURIN A]		28 mm	38 mm		32 mm	42 mm	inactive	33 mm		44 mm		39 mm	inactive	inactive			Inhibition zone [16]: 16 mm; Inhibition zone [17]: Slightly Effective; Inhibition zone [20]: 19 mm; Inhibition zone [21]: 23 mm; Inhibition zone [22]: 13 mm
COC(=O)/C=C(/OC)[C@H](C)[C@H](/C=C/c1ccccc1)OC [listing 1 of 2 here]	inactive			inactive			inactive		inactive		inactive		inactive	inactive	inactive	inactive	Inhibition zone [25]: Slightly effective
NYSTATIN			16 mm					10 mm						inactive			Inhibition zone [26]: 16 mm; Inhibition zone [27]: 18 mm
COC(=O)/C=C(/OC)[C@H](C)[C@H](/C=C/c1ccccc1)OC (racemic) [listing 1 of 2 here]	inactive			inactive			inactive		inactive		inactive		inactive	inactive	inactive	inactive	Inhibition zone [25]: Slightly effective; Inhibition zone [28]: Slightly effective
COC(=O)\C=C(OC)/C(C)=C(\C=C\c1ccc2ccccc2c1)OC	inactive	10 mm	16 mm	inactive	8 mm	14 mm	inactive	13 mm	inactive	21 mm	inactive	15 mm					Inhibition zone [8]: 19 mm; Inhibition zone [9]: 27 mm; Inhibition zone [29]: inactive
COC(=O)/C=C(/OC)[C@H](C)[C@H](/C=C/c1ccccc1)OC (racemic) [listing 2 of 2 here]			23 mm			14 mm		26 mm		39 mm							
COC(=O)\C=C(OC)/C(C)=C(\C=C\c1cccc2ccccc12)OC	inactive			inactive			inactive		inactive		inactive		inactive	inactive	inactive	inactive	Inhibition zone [30]: inactive; Inhibition zone [31]: inactive; Inhibition zone [32]: inactive; Inhibition zone [29]: inactive; Inhibition zone [33]: Slightly effective; Inhibition zone [34]: inactive
COC(=O)\C=C(OC)/C(C)=C(\C=C\c1cccs1)OC	inactive	20 mm	29 mm	inactive	16 mm	32 mm	inactive	40 mm		49 mm	inactive	31 mm	inactive	inactive			Inhibition zone [12]: 21 mm; Inhibition zone [35]: Slightly effective
COC(=O)C=C(OC)/C(C)=C(\C=C\c1ccc(OC)c(OC)c1)OC	inactive	8 mm	12 mm	inactive			inactive	33 mm	inactive	18 mm	inactive	12 mm	inactive	inactive		inactive	Inhibition zone [12]: 18 mm; Inhibition zone [36]: Slightly effective
COC(=O)/C=C(/OC)[C@@H](C)[C@H](/C=C/c1ccccc1)OC (racemic)	inactive			inactive			inactive		inactive		inactive		inactive	inactive	inactive	inactive	Inhibition zone [30]: inactive; Inhibition zone [31]: inactive; Inhibition zone [32]: inactive; Inhibition zone [29]: inactive; Inhibition zone [37]: inactive; Inhibition zone [34]: inactive
COC(=O)/C=C(/OC)[C@H](C)[C@H](/C=C/c1ccccc1)OC [listing 2 of 2 here]						20 mm		28 mm		43 mm		25 mm					
